Screens from PubChem.
PKA-R1A activ: activates the PKA-R1A holoenzyme complex | P00514+P68181 | PKA-R1A dissociation, Cy5-IP20 fluorescence polarization; scaled: DMSO 0%, 113 µM cGMP 100% | activation, % at 11.4 µM | 340,000 compounds, 0.083% hits;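 active = percent activation above the mean of all tested compounds plus 3 SD, cut at about 19% in these data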;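 also: higher means more PKAc released from R1A so a rise in polarization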
CDK5 p35 inh: blocks human CDK5/p35 kinase activity. Recombinant CDK5/p35, ADP-Glo luminescence, 60 min. AID 488839. 330,000 compounds, 0.01% hits. inhibition, % at 10 µM. Q00535+Q15078;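 active = highest replicate inhibition of at least 50% and at least 75% of replicates reaching 50%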;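 also: plate controls were DMSO neutral control for no effect and GW8510 at 10 µM for full effect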
SR-BI uptake up: activators of SR-BI mediated HDL lipid uptake; activation, % at 12.5 µM; CHO ldlA[mSR-BI] cells, DiI-HDL uptake fluorescence, 3 h; 100 = double the neutral-control signal; 320,000 compounds, 0.096% hits;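 active = mean replicate activation of at least 60% and every replicate at or above 60%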;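 also: 0% = median plate neutral-control signal and 100% = twice that signal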
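Material – SR-BI-overexpressing, LDLR-lacking CHO cells · Medium – BSA-supplemented, HEPES-buffered Ham's F12, pH 7.4 · Doses – single concentration · Times – compound with DiI-HDL co-incubation, 3 h at 37 °C · Measured by – bottom-read fluorescence, 550/595 nm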
PKA-R2B act: activators of human PKA-R2B complex | activation, % at 11.4 µM | AID 504700 | PKA-R2B holoenzyme dissociation, Cy5-IP20 fluorescence polarization; R2B truncated from residue 108, S112A mutant; 0% DMSO only, 100% 113 µM cGMP | 340,000 compounds, 0.079% hits;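 active = activation above a cutoff set at the mean over all compounds plus 3 SD, cut at about 18% in these data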;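 also: higher means more holoenzyme dissociation and a rise in polarization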
dFosB act: activators of mouse delta FosB homodimer; activation, % at 25 µM; 340,000 compounds, 0.99% hits; AID 493131; purified delta FosB, TAMRA-CDK5 oligo fluorescence polarization; percent of positive-control signal above neutral wells;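 active = mean activation above about 17%, with every replicate also reaching it, limit read from the data, passing the limit was not always enough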
Target sequence (P13346 whole entry, looked up): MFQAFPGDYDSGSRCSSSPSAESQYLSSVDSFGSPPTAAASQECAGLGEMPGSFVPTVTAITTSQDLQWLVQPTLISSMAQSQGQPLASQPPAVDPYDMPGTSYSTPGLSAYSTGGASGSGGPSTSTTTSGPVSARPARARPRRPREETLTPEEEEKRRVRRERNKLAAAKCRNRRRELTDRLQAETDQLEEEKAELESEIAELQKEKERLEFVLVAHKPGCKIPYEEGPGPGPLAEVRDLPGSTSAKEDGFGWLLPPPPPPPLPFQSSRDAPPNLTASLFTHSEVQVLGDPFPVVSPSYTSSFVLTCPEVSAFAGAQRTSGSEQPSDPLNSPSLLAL
SR-BI DiI inh: inhibitors of mouse SR-BI mediated HDL lipid uptake; Q61009; inhibition, % at 12.5 µM; ldlA[mSR-BI] CHO cells, DiI-HDL uptake fluorescence, 3 h; 320,000 compounds, 0.96% hits; AID 488896;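 active = mean replicate inhibition of at least 70% and a set share of replicates each scoring 70 or more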;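 also: 0% = median of neutral control wells and 100% = median of positive control wells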
Active calls of the source: *. Most compounds without a hit are left out; they make up all but 2.1% or so of the library.

Results for CN(C)c1nc(N/N=C/c2ccccc2O)nc(Nc2ccc(F)cc2)n1 ?
PKA-R1A activ: -9.1; CDK5 p35 inh: 0.5; SR-BI uptake up: -36.7; PKA-R2B act: -10.5; dFosB act: 60.5*; SR-BI DiI inh: 36.7

What do the screens show for `COc1cc(NC(=S)NC(=O)c2ccccc2F)ccc1NC(=O)c1cccs1`?
PKA-R1A activ: -1.8; CDK5 p35 inh: -1.1; SR-BI uptake up: -82.9; PKA-R2B act: -10.4; dFosB act: -9.0; SR-BI DiI inh: 82.9*

Results for COc1ccc(-c2c(C#Cc3ccsc3)c3cc(-c4ccc5[nH]ccc5c4)ccc3n2C)cc1 ?
PKA-R1A activ: 7.7; CDK5 p35 inh: -0.3; SR-BI uptake up: -40.7; PKA-R2B act: -9.6; dFosB act: 17.2*; SR-BI DiI inh: 40.7

What do the screens show for `Brc1ccc(-c2ccc(/C=N/Nc3nc4ccccc4[nH]3)o2)cc1`?
PKA-R1A activ: 0.7; CDK5 p35 inh: 2.6; SR-BI uptake up: -39.2; PKA-R2B act: -4.4; dFosB act: 38.9*; SR-BI DiI inh: 39.2

What do the screens show for `O=C(NOC(=O)c1cc(Br)ccc1Cl)c1cccs1`?
PKA-R1A activ: -2.9; CDK5 p35 inh: 0.0; SR-BI uptake up: 10.8; PKA-R2B act: -8.1; dFosB act: -6.7; SR-BI DiI inh: -10.8

How did O=C(Nc1nc(-c2cccs2)cs1)c1ccc([N+](=O)[O-])o1 do in these assays?
PKA-R1A activ: -1.3; CDK5 p35 inh: -1.8; SR-BI uptake up: 6.1; PKA-R2B act: 9.6; dFosB act: -14.9; SR-BI DiI inh: -6.1

How did NCCc1ccn[nH]1 do in these assays?
PKA-R1A activ: 13.5; CDK5 p35 inh: -0.2; SR-BI uptake up: 1.6; PKA-R2B act: 0.1; dFosB act: 6.1; SR-BI DiI inh: -1.6

What do the screens show for `COc1ccc(/C=C2\SC(=S)N(CC(=O)NC3CCS(=O)(=O)C3)C2=O)cc1` (stereo not drawn)?
PKA-R1A activ: -1.7; CDK5 p35 inh: -4.5; SR-BI uptake up: -13.5; PKA-R2B act: 0.7; dFosB act: 47.3*; SR-BI DiI inh: 13.5

What do the screens show for `COc1ccc2oc(C(=O)Nc3nnc(C)s3)c(C)c2c1`?
PKA-R1A activ: 8.7; CDK5 p35 inh: -1.2; SR-BI uptake up: -21.4; PKA-R2B act: -8.2; dFosB act: -5.7; SR-BI DiI inh: 21.4

Results for CSCCC(C)N1CCC(Oc2ccc(C(=O)N3CCCC3)cc2)CC1 (stereo not drawn) ?
PKA-R1A activ: -3.4; CDK5 p35 inh: -0.6; SR-BI uptake up: 10.4; PKA-R2B act: 1.4; dFosB act: -6.8; SR-BI DiI inh: -10.4

How did COc1cccc(/C=C/C(=O)Nc2cccc(C(C)=O)c2)c1OC do in these assays?
PKA-R1A activ: -1.0; CDK5 p35 inh: 0.1; PKA-R2B act: 6.3; dFosB act: -29.4

What do the screens show for `Cc1cccc(NC(=O)c2sc3nc4c(c(-c5cccs5)c3c2N)CN(C)CC4)c1`?
PKA-R1A activ: -1.8; CDK5 p35 inh: 0.0; SR-BI uptake up: -82.8; PKA-R2B act: -4.0; dFosB act: -12.7; SR-BI DiI inh: 82.8*

Results for C=CCN1C(=O)C(Cc2cccc(Cl)c2)SC1=Nc1ccc(C(=O)O)cc1 (stereo not drawn) ?
PKA-R1A activ: 1.7; CDK5 p35 inh: -2.2; SR-BI uptake up: 62.5*; PKA-R2B act: 7.0; dFosB act: -2.3; SR-BI DiI inh: -62.5

How did Cc1cc(C)c(O)c(CN(C)Cc2cc(Cl)cc(Cl)c2O)c1 do in these assays?
PKA-R1A activ: 3.0; CDK5 p35 inh: -0.5; SR-BI uptake up: -112.2; PKA-R2B act: -0.2; dFosB act: -5.8; SR-BI DiI inh: 112.2*

What do the screens show for `O=C(N/N=C/c1ccccc1OCc1ccccc1)c1cccs1`?
PKA-R1A activ: -11.9; CDK5 p35 inh: 1.2; SR-BI uptake up: -75.6; PKA-R2B act: -10.1; dFosB act: 0.2; SR-BI DiI inh: 75.6*

How did CC1CCN(CCCn2c(=S)[nH]c3c(sc4ccccc43)c2=O)CC1 do in these assays?
PKA-R1A activ: 0.9; CDK5 p35 inh: 1.6; SR-BI uptake up: 2.0; PKA-R2B act: 5.9; dFosB act: -15.2; SR-BI DiI inh: -2.0
